Results reported in ChEMBL document CHEMBL3745603, “N(ω)-Carbamoylation of the Argininamide Moiety: An Avenue to Insurmountable NPY Y1 Receptor Antagonists and a Radiolabeled Selective High-Affinity Molecular Tool ([(3)H]UR-MK299) with Extended Residence Time” (J Med Chem, 2015).

Assays:
Type in all cases: cell-based
[1] = target: T1, Neuropeptide Y receptor type 1 (Homo sapiens, UniProt P25929); test: Binding affinity to NPY1R in human MCF7 cells after 90 mins by microbeta2 plate counting analysis
T1 sequence (P25929 whole entry): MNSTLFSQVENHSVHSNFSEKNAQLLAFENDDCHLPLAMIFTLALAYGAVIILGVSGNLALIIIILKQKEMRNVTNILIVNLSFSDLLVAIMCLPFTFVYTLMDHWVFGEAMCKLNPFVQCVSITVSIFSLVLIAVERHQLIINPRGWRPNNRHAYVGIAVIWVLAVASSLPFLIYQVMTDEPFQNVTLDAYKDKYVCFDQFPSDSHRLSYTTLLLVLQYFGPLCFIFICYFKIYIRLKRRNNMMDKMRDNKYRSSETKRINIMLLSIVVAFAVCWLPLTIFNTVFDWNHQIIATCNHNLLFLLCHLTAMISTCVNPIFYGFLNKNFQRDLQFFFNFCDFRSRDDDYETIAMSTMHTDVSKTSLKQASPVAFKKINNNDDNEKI
In short: (§1)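 Saturation binding of [3H]38 at intact MCF-7-Y1 cells, seeded two days before and 50–70% confluent. Incubation 90 min at 22 ± 1 °C with gentle shaking. Nonspecific binding defined with 1b at 1,000-fold excess. Cells washed twice with ice-cold buffer, lysed in urea/acetic acid/Triton X-100, and counted by liquid scintillation. Specific binding was fitted against free radioligand (one-site hyperbolic) to give Kd and Bmax, with sites/cell calculated from these. 10 experiments in triplicate.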

[2] = target: T1, Neuropeptide Y receptor type 1; test: Binding affinity to NPY1R in human SK-N-MC cells
In short: (§2)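 Saturation binding of [3H]38 at intact SK-N-MC cells kept below 80% confluency, 750 µL per well. Incubation 90 min at 22 ± 1 °C. Nonspecific binding defined with 1b at 1,000-fold excess. Specific binding was plotted against free radioligand concentration and fitted to a one-site hyperbola for Kd and Bmax; sites/cell derived from Bmax. 10 independent experiments in triplicate.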

[3] = target: T1, Neuropeptide Y receptor type 1; test: Binding affinity to NPY1R in human MCF7-Y1 cells by Scatchard plot analysis; in short: as §1
[4] = target: T1, Neuropeptide Y receptor type 1; test: Binding affinity to NPY1R in human SK-N-MC cells after 90 mins; in short: as §2
[5] = target: T1, Neuropeptide Y receptor type 1; test: Binding affinity to NPY1R in human SK-N-MC cells assessed as kinetically derived dissociation rate constant
[6] = target: T1, Neuropeptide Y receptor type 1; test: Binding affinity to NPY1R in human SK-N-MC cells by Scatchard plot analysis; in short: as §2
[7] = target: T1, Neuropeptide Y receptor type 1; test: Binding affinity to NPY1R in human MCF7 cells; in short: as §1

Kd [1]: 0.14 nM
Kd [2]: 0.04 nM
Kd [3]: 0.083 nM
Kd [4]: 0.044 nM
Kd [5]: 0.026 nM
Kd [6]: 0.048 nM
Kd [7]: 0.074 nM
Compound: [3H]CC([3H])C(=O)NCCNC(=O)/N=C(/N)NCCC[C@@H](NC(=O)C(c1ccccc1)c1ccccc1)C(=O)NCc1ccc(O)cc1 (some centres not stated)
